# Assay outcomes (PubChem)
# Compounds with a hit are over-represented: about 3.5% of the library has one in this group of screens.
# ABCB1 inh: blocks JC-1 efflux by human ABCB1 transporter; 190,000 compounds, 0.067% hits; P08183; CCRF-Adr cells, flow cytometry; AID 1326; inhibition, % at 6.6 µM; in the data active = inhibition above about 40%;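 note: 0% = vehicle and 100% = reference inhibitor; higher value means more JC-1 retained so stronger ABCB1 efflux block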
# MEKK3 PB1 HTS: MEKK3-MEK5 PB1 interaction, increase or decrease; binding response (% of control), % at 10 µM; Q99759; AID 1529; 290,000 compounds, 1.4% hits; bead-based flow cytometry, Alexa488-MEK5 binding to MEKK3; actives lie on both sides; 0 = blocked by unlabeled MEK5, 100 = vehicle;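 active = binding response more than 3 SD above or below the average of its plate-row segment, actives on both sides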;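 note: Alexa488 bead fluorescence after subtracting the streptavidin-only scavenger bead signal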
# Target sequence (Q99759 whole entry, looked up): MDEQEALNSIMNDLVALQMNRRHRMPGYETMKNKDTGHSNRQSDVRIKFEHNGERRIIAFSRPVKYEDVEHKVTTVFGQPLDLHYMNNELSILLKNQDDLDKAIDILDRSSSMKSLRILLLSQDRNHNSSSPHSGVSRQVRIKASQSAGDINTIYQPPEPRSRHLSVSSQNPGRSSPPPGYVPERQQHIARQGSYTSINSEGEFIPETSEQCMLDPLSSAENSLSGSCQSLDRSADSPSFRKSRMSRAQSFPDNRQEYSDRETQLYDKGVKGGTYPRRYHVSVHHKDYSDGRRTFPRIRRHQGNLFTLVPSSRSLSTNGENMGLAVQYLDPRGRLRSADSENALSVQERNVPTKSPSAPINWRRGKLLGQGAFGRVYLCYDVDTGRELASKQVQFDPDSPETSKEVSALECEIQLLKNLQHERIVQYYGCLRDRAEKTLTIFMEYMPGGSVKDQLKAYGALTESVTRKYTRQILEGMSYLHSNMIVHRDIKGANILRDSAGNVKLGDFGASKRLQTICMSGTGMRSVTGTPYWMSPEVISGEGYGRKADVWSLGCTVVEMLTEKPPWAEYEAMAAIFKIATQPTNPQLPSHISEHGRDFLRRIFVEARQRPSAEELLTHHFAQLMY
# MEKK2 mut-MEK5: signal of MEK5 binding to mutant human MEKK2 PB1 domain; bead flow cytometry, Alexa488-MEK5 binding to MEKK2 mutant; percent response, % at 10 µM; 290,000 compounds, 0.35% hits; in the data active = percent response above about 24%, passing the limit was not always enough
# MEKK2 WT-MEK5: raises or lowers MEK5 binding to wildtype human MEKK2 PB1 domain. Q9Y2U5. bead flow cytometry, Alexa488-MEK5 binding to MEKK2 WT; actives lie on both sides. binding response (% of control), % at 10 µM. 290,000 compounds, 1.1% hits. AID 1531; in the data active = binding response below about 67% or above about 130%
# ABCG2 inh: blocks JC-1 efflux by human ABCG2 transporter; Q9UNQ0; IgMXP3 cells, flow cytometry; inhibition, % at 6.6 µM; 190,000 compounds, 0.1% hits; AID 1325;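 active = inhibition above 80%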;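 note: 0% = DMSO and 100% = nicardipine control wells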
#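 Assay system – ABCG2 IgMXP3 and barcoded ABCB1 CCRF-Adr cell mix · Input – 3 million cells/mL in well · Reagent – JC-1 fluorescent substrate · Compound – single test compound dose, 6.6 µM final · Timing – 10 min exposure at 25 °C with rotation, no wash · Detection – flow cytometry of retained JC-1 fluorescence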
# WT yeast gro inh: growth inhibition of WT yeast, mitochondrial fusion screen; inhibition, % at 10 µM; mitochondrial fusion phenotypic screen, WT strain; 190,000 compounds, 2.1% hits; in the data active = inhibition above about 58%; tested in S. cerevisiae
# MEKK2wt confirm: raises or lowers MEK5 binding to wildtype human MEKK2, retest; shares compounds with MEKK3 PB1 HTS; AID 1892; binding response (% of control), % at 10 µM; bead flow cytometry, Alexa488-MEK5 binding to MEKK2 WT; actives lie on both sides; 5,900 compounds, 2.4% hits; in the data active = binding response below about 16% or above about 210%; inactive = in between
# MEKK2mut-MEK5: signal of MEK5 binding to mutant human MEKK2, retest. shares compounds with MEKK3 PB1 HTS. bead flow cytometry, Alexa488-MEK5 binding to MEKK2 mutant. percent response, % at 10 µM. 5,900 compounds, 2% hits. AID 1893; in the data active = percent response mostly above about 71%, no sharp cut-off; inactive = mostly below about 38%;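 note: higher means compound restores mutant binding toward wildtype level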
# MEKK3-MEK5 inh: MEKK3-MEK5 PB1 inhibition, single concentration confirmation | bead flow cytometry, Alexa488-MEK5 binding to MEKK3; stronger effect = lower value | shares compounds with MEKK3 PB1 HTS | binding response (% of control), % at 10 µM | 5,900 compounds, 1.8% hits;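 active = binding response below 72% of control, or above a set upper limit, though filed actives all read lower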;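 note: 100% = DMSO only wells and 0% = binding blocked by excess unlabeled MEK5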
# * marks the source's active call; other numbers are inactive results; . = no result given; [ ] = dose if it differs, or a comment.
SMILES,ABCB1 inh,MEKK3 PB1 HTS,MEKK2 mut-MEK5,MEKK2 WT-MEK5,ABCG2 inh,WT yeast gro inh,MEKK2wt confirm,MEKK2mut-MEK5,MEKK3-MEK5 inh
CCCN(CC(=O)Nc1ccccc1C)C(=O)/C=C/c1cccs1,1,140*,1,108,17,3,94,0,99
O=C1CCCC2=C1C(c1ccc(Cl)cc1)C1C(=O)c3ccccc3C1=N2 (stereo not drawn),0,112,7,108,0,3,.,.,.
CSc1cccc(NC(=S)NCCCN2CCN(c3ccc(F)cc3)CC2)c1,3,115,18,142*,5,35,134,9,103
O=c1[nH]ncc(N/N=C\c2ccncc2)c1Cl,0,136*,5,118,3,-4,87,-11,88
CCN1C(c2ccccc2)=C(c2ccccc2)S/C1=C/C=C1\SC(=S)N(C)C1=O,0,37*[inhibitor],-15,-7.0*,0,33,29,-20,51*
CCc1ccc(NC(=O)C2CCCN2S(=O)(=O)c2ccc3c(c2)n(C)c(=O)c(=O)n3C)cc1 (stereo not drawn),.,68*[inhibitor],-12,80,.,.,103,6,104
O=C(Nc1cccc(S(=O)(=O)N2CCCCC2)c1)Nc1ccc(Cl)cc1Cl,0,153*,3,141*,4,82*,126,10,105
CCOc1cccc2c1OC(c1cc(OC)c(OC)c(OC)c1)N1N=C(c3ccc(C)o3)CC21 (stereo not drawn),0,15*[inhibitor],8,6.0*,1,21,93,-9,100
COc1ccc2c(c1)nc(CN1CCN(CCO)CC1)n2C,.,110,32*,128,.,.,105,1,102
COc1ccc(CC(=O)Nc2nnc(C(C)C)s2)cc1OC,1,94,-8,87,2,-7,.,.,.
O=C(CN1CCCN(S(=O)(=O)c2ccc(Br)cc2)CC1)Nc1ccc2cn[nH]c2c1,.,126,3,117,.,.,.,.,.
CCOC(=O)c1c(N)sc(C(N)=O)c1C,0,101,-1,91,1,12,.,.,.
O=C(CN1CCCC1)Nc1ccccc1Sc1ccccc1,1,99,5,108,23,14,.,.,.
Cc1ccc(S(=O)(=O)O/N=C2\CCCc3ccccc32)cc1,0,105,5,106,1,-5,.,.,.
COc1ccccc1CNC(=O)c1cn(C)c2ccc(S(=O)(=O)N3CCCCC3)cc2c1=O,1,127,192*,108,1,-8,98,-8,99
COc1cccc(C(=O)NCC2(c3ccc(OC)c(OC)c3)CCCC2)c1,.,103,0,100,.,.,.,.,.
Cc1sc2ncnc(N/N=C/c3ccc(O)cc3)c2c1C,0,105,7,108,3,-2,.,.,.
O=C(COc1ccc2c(c1)oc(=O)c1ccccc12)NC(Cc1ccc(Cl)cc1)C(=O)O (stereo not drawn),.,105,4,106,.,.,.,.,.
CCNc1nc(Oc2ccc(OC)cc2)cc(C(F)(F)F)n1,1,103,2,101,21,25,.,.,.
COc1ccc(CNC(=O)C2CC(c3cccc(OC)c3)=NO2)cc1 (stereo not drawn),0,82*[inhibitor],-4,89,1,0,103,0,102
CCOC(=O)c1cnc2ccc(OCC)cc2c1NCc1cccnc1,6,99,-2,102,3,2,.,.,.
CCN1C(=O)/C(=C/C=C2/Sc3ccc4ccccc4c3N2CCO)SC1=S,0,90,-3,8.0*[inhibitor],-8,8,73,-33,85
Oc1ccc(-c2n[nH]c(=S)n2-c2ccc3c(c2)OCCO3)c(O)c1,0,70*[inhibitor],-1,85,-7,6,105,-2,97
Cc1cc(C)c2c(NC(=S)NC(=O)c3ccccc3)n[nH]c2n1,0,42*[inhibitor],-18,51,-1,-2,101,8,104
CCN1/C(=C/c2ccc3cc(C)ccc3[n+]2C)Sc2ccc3sccc3c21,1,0.0*[inhibitor],.,.,3,95*,7.0*[inhibitor],-33,31*
SMILES,ABCB1 inh,MEKK3 PB1 HTS,MEKK2 mut-MEK5,MEKK2 WT-MEK5,ABCG2 inh,WT yeast gro inh,MEKK2wt confirm,MEKK2mut-MEK5,MEKK3-MEK5 inh
Cc1onc(-c2ccccc2)c1C(=O)NC(=S)NNC(=O)c1ccncc1,1,131*,1,107,24,-6,105,-2,100
CN1c2ccccc2C(C)(C)C12C=Nc1c(ccc3ccccc13)O2 (stereo not drawn),-3,100,3,95,-4,25,.,.,.
COc1ccc(CNCCC(c2ccc(OC)cc2)c2ccccc2OC)cc1 (stereo not drawn),.,106,21,147*,.,.,149,41,104
Cc1ccc(C)c(-n2c(-c3ccc(Br)cc3)csc2=NC(=O)c2ccccc2F)c1,.,94,-3,93,.,.,.,.,.
CCn1ncc([N+](=O)[O-])c1C(=O)Nc1ccc(C)c(C)c1,.,100,-7,98,.,.,.,.,.
CCC1CCCCN1C(=O)NC(=O)c1ccccc1 (stereo not drawn),.,106,13,107,.,.,.,.,.
Cc1ccc2nc(-c3ccc(NC(=O)CN4CCN(c5ccccn5)CC4)cc3)sc2c1,.,130*,27,121,.,.,96,-2,103
CC(C)(C)c1ccc(OCC(O)CN(CCO)CC(O)Cn2ccc3ccccc32)cc1 (stereo not drawn),1,133*,0,106,14,10,115,5,103
CCOc1cc(NC(=O)c2cccs2)c(OCC)cc1NC(=O)CCC(=O)NCC1CCCO1 (stereo not drawn),-1,94,-2,98,-4,15,.,.,.
CCCC(c1nnnn1CCOC)N1CCN(Cc2ccccc2)CC1 (stereo not drawn),1,108,2,100,2,2,.,.,.
Cc1ccc(S(=O)(=O)N2CCC(C(=O)NCCc3ccccc3)CC2)cc1,-1,103,4,108,4,16,.,.,.
COc1c(C(=O)Nc2nnc(C3CC3)s2)csc1Cl,.,106,10,114,.,.,.,.,.
Cc1ccc(S(=O)(=O)c2nc(S(C)(=O)=O)sc2N2CCC3(CC2)OCCO3)cc1,.,104,8,107,.,.,.,.,.
O=C(CN1CCOCC1)Nc1ccccc1Sc1ccc(Cl)cc1,1,129*,0,103,4,19,98,-7,100
